These results are taken from ChEMBL document CHEMBL1147233, “Chemistry and structure-activity relationship of HIV-1 integrase inhibitor integracide B and related natural products” (J Nat Prod, 2003).

Bounds are passed on as bounds.

Test [1] has as its target T1, Human immunodeficiency virus type 1 integrase (Human immunodeficiency virus 1, UniProt Q7ZJM1). In words: Inhibition of recombinant HIV1 integrase using unprocessed donor DNA by coupled assay. An outline of the steps:
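Unprocessed donor DNA and inhibitor incubated with recombinant integrase together for 30 min, then target DNA added; strand-transfer product measured. Final DMSO 10%. IC50 from serial 2-fold dilutions in duplicate or triplicate; values without error limits are the average of these.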

The target of test [2] is T1, Human immunodeficiency virus type 1 integrase. In words: Inhibition of recombinant HIV1 integrase using preprocessed donor DNA treated after washing excess enzyme by strand transfer assay. A digest of the protocol:
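Integrase preincubated with preprocessed donor DNA, unbound enzyme washed off, then target DNA and inhibitor added together. Strand transfer product measured. Final DMSO 10%. IC50 from serial 2-fold dilutions run in duplicate or triplicate; values without error limits are the average of these.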

For test [3], the system named is Human immunodeficiency virus 1. As to the kind of experiment: Antiviral activity against HIV1 infected in human H9 cells. In kind it is functional. The conditions noted are these: Human immunodeficiency virus 1, H9; read-out: CIC95. A digest of the protocol: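 Multiple-cycle viral spread assay in HIV-1-infected H9 T-lymphoid cells; value is CIC95, the concentration giving >95% protection from viral infection.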

Test [4] deals with Type II restriction enzyme EcoRI (Escherichia coli, UniProt P00642). As to the kind of experiment: Inhibition of Escherichia coli ECOR1.
Test [5] can be described thus: Inhibition of DNAse.
Test [6] has as its target T1, Human immunodeficiency virus type 1 integrase. In words: Inhibition of HIV1 integrase assessed as inhibition of 3'-end processing reaction. A digest of the protocol: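 Specific 3′-end processing of LTR donor-sequence oligonucleotide substrates, run with […]. IC₅₀ values without error limits are the average of duplicate or triplicate data sets.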

For test [7] the target is unchanged. In words: Inhibition of recombinant HIV1 integrase using preprocessed donor DNA by assembly assay. A digest of the protocol:
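Recombinant integrase and inhibitor were incubated with preprocessed donor DNA, unbound integrase was washed off, then target DNA was added. The read-out is the strand-transfer product. Final DMSO was 10%. IC₅₀ came from 2-fold dilution series run in duplicate or triplicate.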

The target is the same in test [8]. In words: Inhibition of HIV1 integrase-mediated preintegration complex formation by Southern blotting. An outline of the steps:
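Preintegration complexes were isolated from HIV-1-infected cells, partially purified and used in an integration reaction. Products were analysed by Southern blotting and quantified by phosphorimaging. IC₅₀ values without error limits are the average of duplicate or triplicate data sets.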

T1 sequence (Q7ZJM1 whole entry): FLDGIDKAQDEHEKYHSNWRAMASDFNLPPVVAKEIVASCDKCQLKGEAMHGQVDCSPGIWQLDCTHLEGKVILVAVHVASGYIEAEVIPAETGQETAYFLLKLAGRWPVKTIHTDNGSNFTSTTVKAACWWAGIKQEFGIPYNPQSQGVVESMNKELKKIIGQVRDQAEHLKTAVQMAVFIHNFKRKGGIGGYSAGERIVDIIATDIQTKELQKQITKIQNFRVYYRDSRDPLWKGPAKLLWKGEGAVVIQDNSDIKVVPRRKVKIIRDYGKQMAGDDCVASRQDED
Sequence of Type II restriction enzyme EcoRI (P00642 whole entry): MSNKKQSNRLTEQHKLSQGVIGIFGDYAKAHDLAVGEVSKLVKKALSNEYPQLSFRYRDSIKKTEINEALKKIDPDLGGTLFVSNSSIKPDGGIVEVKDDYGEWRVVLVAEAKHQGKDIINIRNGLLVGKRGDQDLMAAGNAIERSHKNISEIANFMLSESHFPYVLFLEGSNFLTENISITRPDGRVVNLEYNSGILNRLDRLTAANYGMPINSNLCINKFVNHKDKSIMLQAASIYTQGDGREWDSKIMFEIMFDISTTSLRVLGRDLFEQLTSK

The IC50 is the midpoint of a concentration-inhibition curve. In the case of `C=C(CC[C@@H](C)[C@H]1CC=C2C3=C([C@@H](O)[C@H](OC(C)=O)[C@@]21C)[C@@]1(C)C[C@@H](OC(=O)CCC(=O)O)[C@H](O)C(C)(C)[C@@H]1CC3)C(C)C`, the IC50 was 3 µM in test [1], 12 µM in test [2], above 50 µM in test [4] and above 50 µM in test [5]. In test [3], the IC95 came out at 6 µM.

On to `CC(=O)O[C@H]1[C@H](O)C2=C(CC[C@H]3C(C)(C)[C@@H](OS(=O)(=O)O)[C@H](OC(=O)CCCCCCCCCCCCCCCO)C[C@]23C)[C@@H]2CC[C@H]([C@H](C)CCC3(C(C)(C)O)CO3)[C@]21C` (some centres undefined), for which the IC50 in test [1] is 5.6 µM; in test [2] it was 5.6 µM; in test [6], 2 µM; in test [7], 12 µM; in test [8], 50 µM; in test [4], above 50 µM. In test [5], this compound had an IC50 above 50 µM. Also, in test [3], the IC95 is above 50 µM.

On to `CC(=O)O[C@H]1[C@H](O)C2=C(CC[C@H]3C(C)(C)[C@@H](OS(=O)(=O)O)[C@H](OC(=O)CCCCCCCCCCCCCCCO)C[C@]23C)C2=CC[C@H]([C@H](C)CCC3(C(C)(C)O)CO3)[C@]21C` (some centres undefined), for which the IC50 is 5 µM in test [1]; 14 µM in test [2]; 10 µM in test [6]; above 50 µM in test [4]; above 50 µM in test [5]. For the same compound, in test [3], the IC95 was 6 µM.

For the compound `C=C(CC[C@@H](C)[C@H]1CC[C@H]2C3=C([C@@H](O)[C@H](OC(C)=O)[C@]12C)[C@@]1(C)C[C@@H](O)[C@H](OS(=O)(=O)O)C(C)(C)[C@@H]1CC3)C(C)C`, the IC50 was 5 µM in test [1]; 15 µM in test [2]; 5 µM in test [6]; 10 µM in test [7]; 30 µM in test [8]; above 50 µM in test [4]. In test [5], this compound gave an IC50 above 50 µM. Further, the IC95 in test [3] was found to be 50 µM.

Turning to `C=C(CC[C@@H](C)[C@H]1CC=C2C3=C([C@@H](O)[C@H](OC(C)=O)[C@@]21C)[C@@]1(C)C[C@@H](O)[C@H](OC(=O)CCC(=O)O)C(C)(C)[C@@H]1CC3)C(C)C`, the IC50 was 3 µM in test [1]; 12 µM in test [2]; 5 µM in test [6]; above 50 µM in test [4]; above 50 µM in test [5]. For the same compound, the IC95 in test [3] was found to be 6 µM.

As for `C=C(CC[C@@H](C)[C@H]1CC=C2C3=C([C@@H](O)[C@H](OC(C)=O)[C@@]21C)[C@@]1(C)C[C@@H](O)[C@H](OS(=O)(=O)O)C(C)(C)[C@@H]1CC3)C(C)C` [INTEGRACIDE A], the concentration for half-maximal inhibition (IC50) was 4 µM in test [1]; 9 µM in test [2]; 5 µM in test [6]; 50 µM in test [8]; above 50 µM in test [4]; above 50 µM in test [5]. In addition, in test [3], the IC95 turned out to be 25 µM.

As for `C=C(CC[C@@H](C)[C@H]1CC=C2C3=C([C@@H](O)[C@H](OC(C)=O)[C@@]21C)[C@@]1(C)C[C@@H](O)[C@H](O)C(C)(C)[C@@H]1CC3)C(C)C` [INTEGRACIDE B], the concentration for half-maximal inhibition (IC50) in test [1] was 82 µM; in test [2], above 100 µM; in test [4], above 50 µM; in test [5] it was above 50 µM.
